# Screening data deposited in PubChem by Broad Institute.
# The sample as a whole holds a higher share of hits than the screen did.
# IDH1 R132H inh – blocks human IDH1 R132H reductase activity | diaphorase/resazurin fluorescence, 60 min | inhibition, % at 10 µM | actives 0.18% (n = 70,000); in the data active means inhibition above about 34%; inconclusive means no clear call, values can overlap the other calls; inactive means below about 11%;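 further: 0% = DMSO and 100% = no enzyme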
# T cruzi growth-1 – inhibitors of T. cruzi proliferation; inhibition, % at 8.34 µM; T. cruzi beta-gal in NIH3T3, GalScreen luminescence, 90 h; actives 5.9% (n = 77,000);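 active means mean inhibition above about 93%, with at least 55% of replicates each passing it, limit read from the data, passing the limit was not always enough; inconclusive means only one of those two conditions holds; inactive means neither condition holds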
# KDM4C inh – KDM4C (human) demethylase inhibition. inhibition, % at 12.5 µM. GST-KDM4C 2-372, H3K9me3 peptide, LANCE TR-FRET. actives 0.15% (n = 96,000). Q9H3R0;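 active means mean replicate inhibition above about 25%, with at least 55% of replicates also reaching it, limit read from the data, passing the limit was not always enough; inconclusive means only one of those two conditions met; inactive means neither condition met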
# Target sequence (Q9H3R0 2-372 limits assumed): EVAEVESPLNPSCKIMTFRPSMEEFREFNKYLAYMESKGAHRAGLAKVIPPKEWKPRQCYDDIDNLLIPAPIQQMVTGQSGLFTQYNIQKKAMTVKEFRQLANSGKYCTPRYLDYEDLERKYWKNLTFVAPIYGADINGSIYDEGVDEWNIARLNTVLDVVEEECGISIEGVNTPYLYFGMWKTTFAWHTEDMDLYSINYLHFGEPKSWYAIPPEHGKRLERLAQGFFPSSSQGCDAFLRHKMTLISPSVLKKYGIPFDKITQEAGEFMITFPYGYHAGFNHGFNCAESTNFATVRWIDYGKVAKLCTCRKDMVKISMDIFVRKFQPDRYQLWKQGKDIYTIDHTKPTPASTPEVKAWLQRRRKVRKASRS
#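 material = GST-tagged GASC-1 (JMJD2C) catalytic fragment, aa 2-372 | amount = enzyme final amount 10 nM | medium = HEPES buffer, pH 7.5, plus ascorbate | also added = H3K9me3 peptide substrate, Fe(II), 2-oxoglutarate | dosing = single dose | times = 30 min demethylation and 1 h detection at room temperature | detection = LANCE TR-FRET | read-out basis = Fall in 671/618 emission ratio as inhibition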
# T cruzi growth-2 – Trypanosoma cruzi proliferation inhibition; shares compounds with T cruzi growth-1; T. cruzi beta-gal in NIH3T3, GalScreen luminescence, 90 h; inhibition, % at 8.35 µM; actives 72% (n = 5,600); AID 651739;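 active means mean replicate inhibition above about 95% and at least 55% of replicates individually reaching it, limit read from the data; inconclusive means only one of the two criteria is met; inactive means neither criterion is met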
# T cruzi growth-3 – inhibitors of T. cruzi proliferation; T. cruzi beta-gal in NIH3T3, GalScreen luminescence, 90 h; shares compounds with T cruzi growth-1; actives 21% (n = 5,600); inhibition, % at 2.09 µM;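 active means mean inhibition above about 95%, with at least 55% of replicates also reaching it, limit read from the data; inconclusive means meets just one of the two conditions; inactive means meets neither condition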;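 further: plate controls were neutral control median for no effect and positive control median for full effect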
# NIH3T3 tox – cytotoxicity in mouse NIH/3T3 fibroblasts; shares compounds with T cruzi growth-1; NIH/3T3 viability, CellTiter-Glo ATP luminescence, 90 h; cytotoxicity (signal decrease), % at 8.35 µM; actives 14% (n = 5,600); AID 651742;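 active means mean signal decrease across replicates above about 35% based on untreated-well scatter, with enough replicates individually passing, limit read from the data; inconclusive means no rule stated though some were filed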;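 further: 0% = median of neutral control wells and 100% = median of positive control wells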
# 3T3 cytotox 2 – kills mouse NIH/3T3 fibroblasts. NIH/3T3 viability, CellTiter-Glo ATP luminescence, 90 h. shares compounds with T cruzi growth-1. actives 56% (n = 5,600). inhibition, % at 24.9 µM;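 active means mean loss of cell viability signal at or above a set limit, and enough replicates individually reaching it; inconclusive means meets only the mean limit or only the replicate share; inactive means meets neither condition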;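 further: 0% = median of neutral control wells and 100% = median of positive control wells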
# * hit, by the source's call; ? = inconclusive; . = not tested or not shown; + = active, no number.
SMILES,IDH1 R132H inh,T cruzi growth-1,KDM4C inh,T cruzi growth-2,T cruzi growth-3,NIH3T3 tox,3T3 cytotox 2
COc1ccccc1C#Cc1ccc([C@H]2[C@@H](CO)N3CCCCN(C(=O)C4CC4)C[C@H]23)cc1,.,108*,.,105*,103*,22,105*
C[C@@H]1CCCCO[C@@H](CN(C)S(=O)(=O)c2cn(C)cn2)[C@@H](C)CN([C@@H](C)CO)C(=O)c2cc(NS(C)(=O)=O)ccc2O1,-2,102*,1,78,-11,-20,-31
COc1ccccc1C#Cc1ccc([C@@H]2[C@@H](CO)N3CCCCN(C(=O)C4CC4)C[C@H]23)cc1,.,87,.,.,.,.,.
C[C@H](CO)N1C[C@H](C)[C@H](CN(C)C(=O)C2CCCCC2)OCCCC[C@H](C)Oc2ccc(NC(=O)c3ccccc3)cc2C1=O,1,-39,-1,.,.,.,.
C[C@H]1CCCCO[C@H](CN(C)C(=O)Nc2cccc3ccccc23)[C@@H](C)CN([C@@H](C)CO)C(=O)c2cc(NC(=O)Nc3ccccc3)ccc2O1,.,?,0,106*,113*,1,-9
C=CCNC(=O)[C@H]1[C@@H]2C(=O)O[C@@H](c3ccccc3)[C@@H](c3ccccc3)N2[C@@H](c2ccccc2OCCO)[C@]12C(=O)N(C(=O)OCCOC)c1ccc(C#CC3=CCCCC3)cc12,0,.,.,.,.,.,.
O=C(CSc1ccccn1)Nc1ccc(Cl)cc1,-1,.,.,.,.,.,.
C[C@@H]1CN([C@H](C)CO)C(=O)c2cccc(NC(=O)c3nc4ccccc4s3)c2O[C@H]1CN(C)Cc1ccc(Cl)c(Cl)c1,.,94,-1,.,.,.,.
C[C@@H]1CN([C@@H](C)CO)C(=O)c2cc(NC(=O)Cc3ccccc3)ccc2O[C@@H](C)CCCCO[C@@H]1CN(C)CC1CCCCC1,.,72,3,.,.,.,.
C[C@@H]1CN([C@@H](C)CO)S(=O)(=O)c2ccc(-c3cccc(F)c3)cc2O[C@@H]1CN(C)S(=O)(=O)c1ccc(F)cc1,.,120,0,.,.,.,.
CN(C)CC#Cc1ccc([C@@H]2[C@H](CO)N3CCCCN(CC4CC4)C[C@@H]23)cc1,.,-37,4,.,.,.,.
Cc1ccc(S(=O)(=O)Nc2ccc3c(c2)C(=O)N([C@@H](C)CO)C[C@@H](C)[C@H](CN(C)CC2CCCCC2)OCCCC[C@H](C)O3)cc1,1,2,-1,.,.,.,.
C[C@H](CO)N1C[C@H](C)[C@H](CN(C)C(=O)c2cccc(F)c2)Oc2cc(C#CC3CCCC3)ccc2S1(=O)=O,.,123*,-1,103*,78,5,103*
C[C@H](CO)N1C[C@H](C)[C@H](CN(C)C(=O)Nc2ccc(F)cc2)OCCCC[C@H](C)Oc2ccc(NC(=O)Nc3cccc4ccccc34)cc2C1=O,1,78,0,.,.,.,.
COCC(=O)N(C)C[C@H]1Oc2ncc(C#CC(C)(C)O)cc2C(=O)N([C@H](C)CO)C[C@H]1C,0,-80,0,.,.,.,.
CS(=O)(=O)N1[C@H](C#N)[C@@H](c2ccc(C#CC3CCCC3)cc2)[C@@H]1CO,.,92,-4,.,.,.,.
COC(=O)[C@@H]1[C@@H](CO)[C@@H]2Cn3c(ccc(-c4ccccc4OC)c3=O)[C@@H]2N1CC1CCCC1,.,+,5,38,13,-1,33*
C[C@H](CO)N1C[C@H](C)[C@@H](CN(C)CC2CCCCC2)OCCCC[C@H](C)Oc2ccc(NC(=O)Nc3ccc(C(F)(F)F)cc3)cc2C1=O,.,84,-2,.,.,.,.
C[C@H]1CCCCO[C@H](CN(C)C(=O)Nc2ccc(F)cc2)[C@@H](C)CN([C@@H](C)CO)C(=O)c2cc(NC(=O)Nc3cccc4ccccc34)ccc2O1,0,117*,0,113*,93,-17,-18
CC(C)CC#Cc1ccc2c(c1)O[C@@H](CN(C)C(=O)C1CCC1)[C@H](C)CN([C@@H](C)CO)S2(=O)=O,11,106*,-1,97*,104*,-3,42*
C[C@H]1CN([C@@H](C)CO)C(=O)c2ccccc2-c2ccccc2CO[C@@H]1CN(C)Cc1ccncc1,5,?,0,73,7,13,11
CCC(=O)N1[C@@H]2c3ccc(-c4cncnc4)c(=O)n3C[C@H]1[C@H](CO)[C@H]2C(=O)N1CCc2ccccc2C1,.,-19,3,.,.,.,.
O=S(=O)(c1ccccc1)N1CCCCN2[C@H](CO)[C@@H](c3ccc(-c4ccccc4)cc3)[C@@H]2C1,.,49,1,.,.,.,.
C[C@@H]1CN([C@@H](C)CO)C(=O)c2ccccc2-c2ccccc2CO[C@H]1CN(C)Cc1ccncc1,3,81,3,.,.,.,.
O=C(C[C@@H]1CC[C@@H]2[C@H](COC[C@@H](O)CN2CCC(F)(F)F)O1)N1CCC(Cc2ccccc2)CC1,.,?,-1,?,51,4,-2
SMILES,IDH1 R132H inh,T cruzi growth-1,KDM4C inh,T cruzi growth-2,T cruzi growth-3,NIH3T3 tox,3T3 cytotox 2
COc1c(O)cc2c(=O)oc3c(OC)c(O[C@@H]4OC[C@@H](O)[C@H](O)[C@H]4O)cc4c(=O)oc1c2c34,0,.,.,.,.,.,.
COc1ccc(NC(=O)CN(C)S(=O)(=O)c2ccc(C)cc2)c(OC)c1,0,.,.,.,.,.,.
Cc1ccc(S(=O)(=O)N(C)C[C@H]2OCCCC[C@H](C)Oc3ccc(NS(=O)(=O)c4cccs4)cc3C(=O)N([C@H](C)CO)C[C@H]2C)cc1,.,109*,-2,103*,16,-37,-15
O=C(CCN1CCCCC1)N[C@H]1CC[C@@H](CC(=O)N2CCC(Cc3ccccc3)CC2)O[C@H]1CO,0,10,0,.,.,.,.
CCS(=O)(=O)N1[C@H](CO)[C@H](c2ccc(C#CC(C)C)cc2)[C@@H]1C#N,.,76,2,.,.,.,.
C[C@H]1CN([C@@H](C)CO)S(=O)(=O)c2ccc(C#CC3CC3)cc2O[C@@H]1CN(C)C(=O)c1cccc(F)c1,-1,.,0,.,.,.,.
C[C@H](CO)N1C[C@H](C)[C@@H](CN(C)S(=O)(=O)c2ccccc2)OCCCC[C@H](C)Oc2ccc(NC(=O)Nc3ccc(C(F)(F)F)cc3)cc2C1=O,1,87,0,.,.,.,.
C[C@H]1CCCCO[C@@H](CN(C)Cc2ccccc2)[C@@H](C)CN([C@@H](C)CO)C(=O)c2cc(NC(=O)Nc3cccc4ccccc34)ccc2O1,-23,109*,1,?,100*,15,38*
CN(C)C(=O)c1cccc(-c2ccc3c(c2)[C@@H]2[C@@H](CCN2S(=O)(=O)c2cn(C)cn2)[C@@H](CO)N3)c1,.,?,0,103*,40,14,-9
COc1ccc(CN(C)C[C@@H]2Oc3ccc(NC(=O)Cc4cn(C)c5ccccc45)cc3C(=O)N([C@H](C)CO)C[C@H]2C)cc1,-31,33,0,.,.,.,.
C[C@@H]1CCCCO[C@@H](CN(C)S(=O)(=O)c2ccccc2)[C@H](C)CN([C@H](C)CO)C(=O)c2cc(NC(=O)c3ccccc3)ccc2O1,.,13,0,.,.,.,.
CCCC#Cc1ccc2c(c1)O[C@H](CN(C)Cc1ccccn1)[C@@H](C)CN([C@H](C)CO)S2(=O)=O,1,104*,1,108*,75,40*,69*
